A word on the ΔTm: it is the shift of the melting midpoint relative to a reference.

What all share (format): functional
The test system of assay [1] is Calf thymus DNA. Put plainly: Binding constant to reduce by 50% the fluorescence of ethidium bromide bound to calf thymus DNA; No displacement of DNA-bound ethidium bromide at 50 uM. The settings on record: Bos taurus. The method in brief: (§1)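 Competitive fluorometric displacement of ethidium bromide prebound to calf thymus DNA. The drug level that cuts ethidium fluorescence by 50% is found, and the binding constant is calculated from it.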

For assay [2], the species on record is Bos taurus. In words: Variation in melting temperature performed in BPE buffer at pH 7.1,using 10 uM drug and 20 uM calf thymus DNA (CT). The gist of the method:
(§2)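 UV melting is monitored at 260 nm with a 1 °C/min heating ramp. BPE buffer is 6 mM Na2HPO4, 2 mM NaH2PO4 and 1 mM EDTA, pH 7.1. DNA is calf thymus or poly(dAdT)2 at 20 μM. ΔTm = Tm(complex) − Tm(DNA alone).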

Assay [3] is filed under the species Bos taurus. Put plainly: Absorption spectral changes upon addition of 200 uM calf thymus DNA to drug solution at 20 uM in 1 mM Na cacodylate buffer at pH 7.0. The method in brief: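 Read-out is UV-visible absorption of the drug before and after DNA addition. Hypochromism (H) and bathochromic shift (Δλ) are reported.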
The species named for assay [4] is Bos taurus. In words: Variation in melting temperature performed in BPE buffer at pH 7.1,using 10 uM drug and 20 uM calf thymus poly (dAT). The method in brief:
as §2

Assay [5] relates to Calf thymus DNA. In words: Binding constant to reduce by 50% the fluorescence of ethidium bromide bound to calf thymus DNA. The settings on record: Bos taurus. The method in brief:
as §1

With `Cc1cc2n(c(=O)c1C(N)=O)Cc1cc3ccccc3nc1-2`, in the assay on Calf thymus DNA [1], the “K app x10e6” value is “No displacement of DNA-bound ethidium bromide at 50 uM”. In the assay filed under Bos taurus [2], the ΔTm was found to be 0 °C. Also, in the assay listed under Bos taurus [3], the Bathochromic shift came to 0 nm and the Hypochromic shift is 2.7%. For the same compound, the ΔTm in the assay listed under Bos taurus [4] is 0 °C.

In the case of `Cc1cc2n(c(=O)c1C(N)=O)Cc1cc3ccc(OCCN4CCCCC4)cc3nc1-2`, in the assay listed under Bos taurus [2], the thermal shift (ΔTm) is 4.6 °C. Moreover, in the assay filed under Bos taurus [3], the Bathochromic shift stood at 8 nm and the Hypochromic shift was determined as 35.8%. In the assay on Calf thymus DNA [5], this compound came in with a K app x10e6 of 0.2 M⁻¹. The ΔTm in the assay listed under Bos taurus [4] was found to be 12.8 °C.

Turning to `Cc1cc2n(c(=O)c1CN)Cc1cc3cc(OCCN4CCCCC4)ccc3nc1-2`, the ΔTm in the assay listed under Bos taurus [2] was 13.6 °C; in the assay listed under Bos taurus [4], 19.8 °C. Moreover, in the assay filed under Bos taurus [3], the Bathochromic shift was found to be 9 nm. Also, the Hypochromic shift in the assay listed under Bos taurus [3] worked out at 35.3%. In the assay on Calf thymus DNA [5], this compound displayed a K app x10e6 of 2.5 M⁻¹.

Turning to `Cc1cc2n(c(=O)c1C(N)=O)Cc1cc3cc(OCCN4CCCCC4)ccc3nc1-2`, the figures for the ΔTm in the assay listed under Bos taurus [2] and in the assay listed under Bos taurus [4] were 1.2 °C and 5.8 °C, respectively. In addition, the Bathochromic shift in the assay filed under Bos taurus [3] was determined as 9 nm. Further, the Hypochromic shift in the assay filed under Bos taurus [3] is 33%. Besides, the K app x10e6 in the assay with Calf thymus DNA [5] is 0.29 M⁻¹.

For the compound `Cc1cc2n(c(=O)c1CN)Cc1cc3ccccc3nc1-2`, in the assay with Calf thymus DNA [1], the “K app x10e6” value was “No displacement of DNA-bound ethidium bromide at 50 uM”. Also, the ΔTm in the assay filed under Bos taurus [2] was determined as 1.9 °C. In addition, in the assay filed under Bos taurus [3], the Bathochromic shift worked out at 8 nm and the Hypochromic shift stood at 33.1%. The ΔTm in the assay listed under Bos taurus [4] was found to be 3 °C.

Take `Cc1cc2n(c(=O)c1CN)Cc1cc3ccc(OCCN4CCCCC4)cc3nc1-2`: the ΔTm in the assay listed under Bos taurus [2] turned out to be 19.4 °C. In the assay listed under Bos taurus [3], the Bathochromic shift amounted to 11 nm and the Hypochromic shift was found to be 38.6%. Also, the K app x10e6 in the assay with Calf thymus DNA [5] is 8.4 M⁻¹. In addition, the ΔTm in the assay filed under Bos taurus [4] was 28.6 °C.

(Values after ChEMBL document CHEMBL1135697, “Formaldehyde-induced DNA cross-link of indolizino[1,2-b]quinolines derived from the A-D rings of camptothecin” (J Med Chem, 2002).)
